Measured values reported in PubChem BioAssay.
A number with no mark means an inactive call. Records with an inconclusive call do not appear. The source made the active and inactive calls.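 The calls were made as follows, unless noted: active = cell viability at or below a set limit in both duplicate runs, the limit being the all-compound median minus 4 SD (cut at about 23% in these data, passing the limit was not always enough); inconclusive = no clear call, values can overlap the other calls; inactive = the rest.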

Legend:
[1] = OD615 S. cerevisiae growth inhibition, permissive medium, pilot counter-assay, permissive growth control for S. cerevisiae lifespan shortening project (AID 705;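 active = growth inhibition above 25% in both replicates, a cutoff set 3 SD above the mean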); conditions: OD615, 24 h, at 10 µM, hits give high values
In short: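 assay system = Saccharomyces cerevisiae strain carrying genetically modified DeaD replicative-lifespan system | technique = absorbance (optical density) at 615 nm | buffer or medium = permissive raffinose/galactose medium | timing = cells pre-grown 4 h, then 24 h compound exposure, 30 °C humidified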

[2] = Restrictive medium S. cerevisiae growth inhibition, OD615, pilot screen of yeast lifespan reduction project, restrictive growth control (AID 706;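 active = growth inhibition above a set limit, 3 SD over mean compound inhibition, in both replicates, cut at about 43% in these data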;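 also: modified DeaD lifespan yeast strain shifted to restrictive glucose medium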); conditions: OD615, 48 h, at 10 µM, hits give high values
In short: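 System: modified S. cerevisiae. Buffer or medium: CSMM-D glucose medium. Incubation: 4 h pre-growth plus 48 h compound exposure, 30 °C. Detection: absorbance (optical density) measured at 615 nm.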

[3] = viability gain of MRP-1-high H69AR cells under doxorubicin, pilot screen, MRP-1 activator project, CellTiter-Glo, duplicate (AID 807;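 active = viability increase at or above a cutoff of the median across tested compounds plus 3 SD, cut at about 8.5% in these data, passing the limit was not always enough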;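 also: compound pretreatment 18-22 h then 72 h combined with doxorubicin; 0% = doxorubicin alone and 100% = vehicle without doxorubicin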); conditions: H69AR viability with doxorubicin, CellTiter-Glo luminescence; at 10 µM; hits give high values
[4] = growth suppression of beta-catenin knockout HCT116, pilot screen, human colon tumor cells (AID 823); conditions: CellTiter-Glo, 60 h, at 10 µM, hits give low values;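 also: 0% = wells killed by 20 µM Hyamine and 100% = untreated DMSO cell wells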
[5] = growth suppression of PTEN-deleted HCT116, pilot screen, cell-based, HCT116 clonal line, CellTiter-Glo (AID 824;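 active = viability at or below 27.92% in each of two runs, the all-compound median minus 4 SD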;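 also: 0% = 20 µM Hyamine control and 100% = vehicle cell control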); conditions: 60 h, at 10 µM, hits give low values
[6] = inhibitors of the yeast RAM network, pilot screen, dse1pr::URA3 reporter, 5-FOA selection (AID 869;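 active = inhibition over a set limit, the all-compound mean plus 3 SD, in both replicate runs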;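 also: 0% = DMSO wells with no growth and 100% = 10 µM 1-NA-PP1 with full growth; RAM network block rescues cells from 5-FOA so hits raise OD615 growth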); conditions: S. cerevisiae dse1pr::URA3 5-FOA growth, OD615, 2 d; at 10 µM; hits give high values; strain carries analog-sensitive mutant Cbk1 kinase
[7] = RAM signaling pathway blockade in yeast – S. cerevisiae, Pdr1DBD-CYC8 efflux-inhibited sensitized strain, primary screen (AID 1298;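 active = RAM network inhibition above 8.4% in each of two replicates, 3 SD over the compound average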;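 also: 0% = DMSO untreated cells without growth and 100% = 10 µM 1-NA-PP1 full growth; higher means more yeast growth rescued from 5-FOA killing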); conditions: S. cerevisiae cbk1-as DSE1-URA3 strain, 5-FOA growth OD615, 2 d; at 50 µM; hits give high values

Row | SMILES | growth inhibition [1] [%] | growth inhibition [2] | viability increase [3] [%] | viability [4] [%] | viability [5] [%] | inhibition [6] [%] | RAM network inhibition [7] [%]
1 | COc1cccc(C(=O)Nc2cc(=O)n(C)c(=O)n2C)c1 | -11 | -8.35% | -2.05 | 103 | 97.4 | 2.98 | 2.08
2 | Cn1c(CCNC(=O)c2ccc(F)cc2)nc2ccccc21 | 0.71 | -11% | 2.04 | 105 | 99.7 | 1.2 | 4.26
3 | Cc1c(C(=O)NCc2ccc3c(c2)OCO3)oc2ccc(S(=O)(=O)N3CCCCCC3)cc12 | -14 | -7.72% | -1.19 | 77.5 | 77.3 | 1.82 | 10.9
4 | Cc1ccc(C(=O)NCCn2cc(SCC(=O)Nc3nnc(C)s3)c3ccccc32)cc1 | 5.58 | 24.1% | 2.91 | 62.5 | 81.3 | 1.07 | 0.63
5 | Cc1ccc(S(=O)(=O)N(CC(=O)N2CCCC2)C2CCCCC2)cc1 | -1.14 | 10.9% | -1.79 | 99 | 95 | 0.685 | 2.21
6 | COc1ccc(OC)c(C2CC(=O)c3c([nH]c(C(=O)OCC4CCCO4)c3C)C2)c1 (configuration not stated) | -8.91 | -10.4% | -4.85 | 43.8 | 39 | 1.52 | 0.79
7 | C=CCC(=O)OCC(=O)Nc1ccc(Oc2ccccc2)cc1 | 6.73 | 5% | -5.15 | 94.2 | 94.1 | -0.25 | -0.31
8 | CC(C)COC(=O)c1ccc(NC(=O)C2C3CCC(C3)C2C(=O)O)cc1 (configuration not stated) | -7.04 | -5.98% | 0.09 | 87.4 | 90 | 0.68 | 0.37
9 | CNC(=O)c1c(NC(=O)c2ccc(S(=O)(=O)N3CCOCC3)cc2)sc2c1CCC2 | -0.09 | -0.055% | -0.97 | 95.9 | 91.8 | 0.78 | 4.58
10 | COc1ccc(OC)c2sc(NC(=O)CCS(=O)(=O)c3ccccc3)nc12 | -8.91 | -10.2% | -8.72 | 36.1 | 44.3 | 4.41 | 11
11 | CC1Cn2c(COc3ccccc3)nnc2S1 (configuration not stated) | -8.31 | 6.73% | -0.25 | 102 | 94.1 | 0.645 | 4
12 | O=C(CCCC(=O)n1cnc2ccccc21)n1cnc2ccccc21 | -3.46 | 4.09% | -1.98 | 96.2 | 92.9 | 1.08 | 0.98
13 | COc1ccc(CC(=O)N2CCN=C2SC)cc1 | 3.24 | -0.34% | 1.06 | 99.3 | 103 | 1.54 | 0.48
14 | Cc1cccc(OCCn2c(=O)n(C)c3ccccc32)c1 | -9.27 | -5.27% | -2.39 | 85.3 | 83 | 0.755 | 0.1
15 | CC(C)CCNC(=O)Cn1cc2c(n1)CCCCC2 | 3.78 | 2.78% | -1.8 | 106 | 100 | 1.82 | 1.38
16 | Cc1c(Br)cc(C(=O)NCCCN2CCOCC2)c(C)c1C | -0.405 | -4.69% | -3.23 | 94.8 | 93.6 | 0.595 | 0.82
17 | COc1ccc(Nc2cc(C)nc3nc(C)nn23)c(OC)c1 | -2.91 | 4.67% | -1.65 | 109 | 106 | 0.83 | 0.32
18 | CCC(=O)Nc1ccc(S(=O)(=O)N2CCc3ccccc3C2)cc1 | -7.58 | -3.42% | -3.43 | 89.1 | 90.1 | 0.395 | 10

Row | SMILES | growth inhibition [1] [%] | growth inhibition [2] | viability increase [3] [%] | viability [4] [%] | viability [5] [%] | inhibition [6] [%] | RAM network inhibition [7] [%]
19 | CCOC(=O)c1cccc(NC(=O)C2CCC(CNc3c(N4CCOCC4)c(=O)c3=O)CC2)c1 (configuration not stated) | -7.33 | -13.8% | -2.63 | 83.7 | 82.4 | 0.325 | 1.31
20 | O=S(=O)(Nc1ccc(O)cc1)c1cccc2cccnc12 | -1.12 | -4.81% | -1.95 | 93.9 | 87 | 2.25 | 0.83
21 | CCn1c(=O)c2cc(C(=O)N3CCOCC3)sc2c2ccccc21 | -8.55 | -14.5% | -3.34 | 102 | 87.3 | 0.84 | 2.72
22 | CC(C)COC(=O)c1cc(=O)[nH]c2ccccc12 | -4.92 | -14.4% | -2.47 | 87.4 | 84.1 | 0.855 | 0.1
23 | COc1cc2c(C(=O)NCc3ccccn3)cn(CC(C)C)c(=O)c2cc1OC | -6.14 | -28.3% | -3.77 | 104 | 92.4 | 1.55 | 1.16
24 | COc1ccc(CSc2nncn2N)cc1Br | 8.95 | 5.08% | -2.01 | 101 | 90.8 | 1.08 | 0.88
25 | O=C(Cn1cc2c(n1)CCCC2)NCc1cccnc1 | -1.72 | -0.58% | -0.86 | 102 | 101 | 3.13 | 3.68
26 | c1csc(Cc2nc(-c3ccc(-n4cccc4)cc3)no2)c1 | -6.69 | -14.7% | -0.35 | 106 | 93.8 | 3.12 | 1.65
27 | O=C(c1cccc(C(=O)N2CCc3ccccc32)n1)N1CCc2ccccc21 | -9.26 | -3.99% | -5.2 | 83.3 | 84.4 | 0.515 | 6.13
28 | Nn1c(SCc2ccccc2)nnc1-c1ccco1 | -8.86 | 3.38% | -3.7 | 99.2 | 93 | 0.67 | -1.12
29 | O=C(Nc1nnc(-c2ccc3c(c2)CCCC3)o1)C1COc2ccccc2O1 (configuration not stated) | 5.39 | 23% | -2.7 | 44.3 | 51.1 | 0.315 | -1.78
30 | Cc1ccc(-c2nnc(SCC(=O)Nc3ccccc3F)o2)cc1 | -11.9 | 2.46% | -0.16 | 41.8 | 37.8 | 4.38 | 5.9
31 | COc1ccc(S(=O)(=O)Cc2ccc(C(=O)NCc3cccs3)o2)cc1 | -2.92 | -21.2% | -4.71 | 94.7 | 87.1 | 1.21 | 3.04
32 | Brc1cccc(-c2nnc3sc(CNCc4ccco4)cn23)c1 | 1.61 | 47.3% (active) | -4.13 | 94.2 | 99.3 | 1.97 | 8.75
33 | Cc1oc(-c2ccc(Cl)cc2)nc1CN1CCCC(C(=O)NCCCN2CCCC2=O)C1 (configuration not stated) | -14.7 | -21.4% | -0.61 | 63.8 | 78.7 | 1.73 | 0.96
34 | CC(=O)C1=C(O)C(=O)N(c2nnn(C)n2)C1c1cccs1 (configuration not stated) | -9.56 | -6.22% | -1.76 | 107 | 95.8 | 2.02 | 0.72
35 | O=C(NC1CCCCCCC1)C1CCC(CNc2c(N3CCCC3)c(=O)c2=O)CC1 (configuration not stated) | -6.82 | 0.64% | 0.87 | 91.6 | 96 | 0.85 | 4.83
36 | CC(C)(C)n1nc2c(c1NC(=O)Cc1ccc(F)cc1)CSC2 | 1.52 | -7.53% | -0.87 | 94 | 88.2 | 2.36 | 5.41
